# This is one part of a sample in which hits are shown more often than they occur.
# Yeast growth inh: reduces growth of yeast BB579 in restrictive medium. S. cerevisiae BB579 growth, OD615, 48 h. inhibition, % at 10 µM. 140,000 compounds, 0.51% hits;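 active means inhibition above a set limit, 3 SD over the mean compound inhibition, cut at about 44% in these data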
#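 Test system: Saccharomyces cerevisiae DeaD strain BB579, replicative lifespan model yeast | Buffer or medium: Restrictive CSMM-D medium | Doses: One dose, 10 µM compound with 0.25% DMSO | Incubation: 48 h exposure, 30 °C | Detection: Culture absorbance at 615 nm | Control set: Amphotericin B at 10 µg/mL as positive control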
# Yeast lifespan up: extends the lifespan of yeast; S. cerevisiae growth with nicotinamide, OD615; deaD strain in restrictive glucose medium; AID 775; 130,000 compounds, 0.68% hits; inhibition of the nicotinamide effect, % at 10 µM;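 active means inhibition above a set limit, placed 3 SD over the median of all compounds, cut at about 26% in these data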;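 further: 0% = nicotinamide-treated wells and 100% = cells grown without nicotinamide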
#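 Assay system: DeaD-strain S. cerevisiae. Medium: CSMM-D glucose medium, restrictive. Reagent: nicotinamide, 1.5 mM, co-present with compound. Compound: 10 µM single point, 0.25% DMSO. Schedule: culture preincubation 4 h, compound exposure 48 h, both 30 °C. Detection: absorbance at 615 nm.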
# PostGolgi ctrl: yeast control strain growth, post-Golgi counter-screen; efflux-deficient yeast background strain, growth absorbance A615, 16 h; inhibition, % at 10 µM; 98,000 compounds, 5% hits; AID 738
# PostGolgi yeast: growth inhibition of a yeast mutant, post-Golgi transport screen | post-Golgi transport phenotypic cell assay | inhibition, % at 10 µM | 98,000 compounds, 0.9% hits;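 further: yeast cells grown in 1536-well plates; yeast grown about 18 h at 30C before absorbance read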
# An asterisk follows results filed as active; x = no result given. Unless noted, no stated cut-off is given here; in the data, active means inhibition above about 30%; inactive means the rest.
SMILES,Yeast growth inh,Yeast lifespan up,PostGolgi ctrl,PostGolgi yeast
CCOC(=O)Cn1nc(-c2ccc(Cl)cc2)ccc1=O,-32.8,-7.1,36.5*,-4.0
NC(Cc1ccc(Oc2ccc(O)cc2)cc1)C(=O)O (centres undefined),-14.8,5.8,x,x
Fc1ccc(-n2cnnn2)c(F)c1,-37.0,4.9,3.5,6.4
O=C(O)c1ccc(NC(=S)Nc2ccccc2)cc1,17.1,37.2*,x,x
Cc1ccc(NC(=O)Cn2cncc2-c2ccc([N+](=O)[O-])cc2)cc1C,-67.0,-14.2,33.2*,1.4
O=C(NCc1ccco1)c1cccc(NS(=O)(=O)c2ccccc2F)c1,-19.9,5.7,x,x
Cc1ccc(S(=O)(=O)NC(=O)c2ccc(Br)o2)cc1,-26.0,2.6,x,x
O=C(c1cc2ccccc2oc1=O)N1CCN(c2ncccn2)CC1,4.9,-4.0,5.5,6.6
CCn1c(CNC(=O)c2cccs2)nnc1SCC(=O)NCCc1ccccc1,-10.0,-11.8,30.9*,3.0
CCCn1[nH]cc(SC)c(=O)c1=O,1.7,41.5*,0.0,-1.3
Cc1ccc(NS(=O)(=O)c2ccc(OCC(=O)N3CCOCC3)cc2)cc1,-45.5,-3.2,32.5*,1.9
CC1=CCC(C(=O)O)(C(=O)N/N=C/c2cccs2)C(c2ccc([N+](=O)[O-])cc2)C1 (centres undefined),-5.2,-0.2,65.3*,0.9
Oc1ccc(-c2csc(-c3ccccc3)n2)cc1O,82.6*,-20.4,59.0*,0.6
COc1cccc(C2C3=C(N=C4SCC(=O)N42)c2ccccc2CC3)c1OC (centres undefined),-30.6,-2.3,40.4*,22.5
CCOc1ccc2noc3c2c1C(=O)c1ccccc1-3,32.1,-9.8,-6.8,-2.1
CCOc1ccc(NC(=O)C(C)Oc2ccccc2C(=O)Nc2cccc(Cl)c2Cl)cc1 (centres undefined),-2.8,-18.0,-6.4,-6.1
COc1ccc2c(C)nc(Nc3nc(C)c(C)c(=O)[nH]3)nc2c1,59.3*,-7.0,65.6*,-7.0
Cc1cc(C)c2nc(C(F)(F)F)c(C#N)c(N)c2c1,-53.3,-16.0,26.4,-0.7
CC1=C(C(=O)OC(C)C)C(c2ccncc2)n2ncnc2N1 (centres undefined),-21.1,-16.5,-5.5,10.6
C=CCNC(=O)COC(=O)c1ccc(Cl)c(S(=O)(=O)N(Cc2ccccc2)c2ccccc2)c1,-19.6,-2.0,x,x
c1ccc(N2CCN(c3ccccc3)C2c2cccnc2)cc1,-24.6,-5.9,20.0,10.8
CCN(CC)c1ccc(-c2nn3c(-c4cccnc4)nnc3s2)cc1,-34.1,-19.6,39.2*,-14.0
Cn1c(=O)[nH]c(=O)c2c1nc(N1CCOCC1)n2CCN1CCOCC1,-18.2,-7.0,3.9,2.2
CSc1ccc(S(=O)(=O)N2CCN(Cc3ccc4c(c3)OCO4)CC2)cc1,-33.8,-13.5,53.5*,54.6*
COc1ccc(/C=C/C(=O)Nc2sc3c(c2C(=O)NCc2cccnc2)CCCC3)cc1,-10.3,-7.9,52.3*,19.1
SMILES,Yeast growth inh,Yeast lifespan up,PostGolgi ctrl,PostGolgi yeast
O=C(CNc1ccc(C(F)(F)F)cc1[N+](=O)[O-])OCC(=O)c1ccccc1,-47.9,-5.7,14.0,3.7
Cc1cc(/C=C(/C#N)C(=O)Nc2ccccc2)c(C)n1-c1cccnc1,-32.4,-9.8,16.1,4.3
CCCN1C(=O)/C(=C2\SC(N3CCCCC3)=NC2=O)c2ccccc21,-9.2,-23.6,39.5*,2.8
C=CCn1c(SCc2ccccc2)nnc1-c1cccnc1,-33.8,6.3,5.8,-1.8
CNCc1ccccc1Sc1ccc(O)c(O)c1,-40.3,4.5,x,x
CNC(=S)N1CCN(C(=O)C2CCCO2)CC1 (centres undefined),5.6,4.0,x,x
C=CCc1cccc([C@@H]2[C@@H](C)CC[C@H]3C(=O)N4[C@@H](c5cc(OC)c(OC)c(OC)c5)c5[nH]c6ccccc6c5C[C@H]4C(=O)N23)c1,-11.4,-1.1,x,x
Cc1sc2nc(SCC(=O)c3cc(C)n(CC4CCCO4)c3C)n(C(C)C)c(=O)c2c1C (centres undefined),-52.9,3.4,30.4*,-3.9
Cc1ccccc1-c1nnc2c3ccccc3c(C)nn12,-13.7,x,x,x
CCOCC(=O)Nc1cc(C(=O)OC)cc(C(=O)OC)c1,-42.6,-1.2,x,x
Cc1nnc(SCC(=O)Nc2nsc(-c3ccc(C(C)(C)C)cc3)n2)s1,-5.4,-6.8,62.0*,-0.5
CCCCOC(=O)CSc1nnc(-c2cc(OC)c(OC)c(OC)c2)o1,-58.9,-27.6,32.1*,-2.3
S=C(NCCCN1CCOCC1)Nc1ccc(Cl)c(Cl)c1,-14.9,-0.6,x,x
Cc1nc2ccc(S(=O)(=O)Nc3cc(-c4nc5cccnc5s4)ccc3C)cc2s1,-28.1,2.2,x,x
COc1ccc(Cl)cc1C(=O)CSc1nnnn1C1CCCC1,-38.6,-14.9,34.6*,20.3
CC1CCCCC1NC(=O)CSc1nnnn1-c1ccccc1 (centres undefined),-33.9,-13.3,-2.1,37.9*
Cc1c(Cl)cccc1NC(=O)c1ccc(OCC(=O)NCc2ccccc2)cc1,12.0,-3.6,x,x
COc1ccc2oc(=O)c(C(C)=O)cc2c1,-15.1,-5.6,-0.6,8.8
Cc1cccc(NC(=S)NNC(=O)CC(C)O)c1C (centres undefined),-45.7,-14.4,48.1*,-3.0
CC1CC(C)CN(c2ncnc3c2cnn3Cc2ccc(Cl)cc2)C1 (centres undefined),-50.8,-5.6,50.8*,4.1
Cc1cc(-c2ccccc2)nc(N(C)NC(=O)c2ccc(Cl)cc2)c1S(C)(=O)=O,-59.2,-7.0,1.8,5.5
Clc1ccc(Br)cc1-c1nc(-c2ccncc2)no1,-36.8,-11.3,2.8,4.9
O=C(/C=C/c1ccccc1)c1cc(Br)ccc(=O)c1O,88.0*,-17.3,-6.2,8.1
COc1nc(NC23CC4CC(CC(C4)C2)C3)nc(OC)n1,-22.7,-4.1,33.5*,-1.0
CCOC(=O)c1ccccc1NC(=O)c1nc2nccc(C)n2n1,19.9,-11.0,40.1*,3.1
SMILES,Yeast growth inh,Yeast lifespan up,PostGolgi ctrl,PostGolgi yeast
O=C(CN1C(=O)C2C3C=CC(C3)C2C1=O)NCCN1CCCc2ccccc21 (centres undefined),-30.1,-1.3,10.0,-4.9
CCN1CCN(Cc2nc3c(c(=O)n(C)c(=O)n3C)n2Cc2ccccc2Cl)CC1,3.1,-7.4,31.3*,3.3
CC1=NN(c2ccccc2)C(=O)C1(C)[N+](=O)[O-] (centres undefined),-27.9,1.6,x,x
Cc1ccccc1-c1nn2c(-c3ccccc3)nnc2s1,-7.4,-7.8,41.3*,5.3
CN(C)c1ccc(S(=O)(=O)c2ccc(Cl)cc2)cc1,-11.8,70.9*,6.1,-2.4
Cc1cc(=O)oc2cc(OCCSCCN3CCOCC3)ccc12,-29.1,-18.7,31.9*,5.8
C/C(CCC12CC3CC(CC(C3)C1)C2)=N\NC(N)=S,9.0,1.5,44.8*,85.9*
COc1ccc(-n2ccc(-c3nn(-c4cccc(C(F)(F)F)c4)ccc3=O)n2)cc1,-43.8,-7.8,31.0*,6.9
O=c1cc(CN2CCN(S(=O)(=O)c3ccc4c(c3)OCCO4)CC2)c2ccc(O)cc2o1,-27.3,-11.1,18.9,0.3
Cc1cc(NC(=O)c2ccco2)ncc1NC(=O)CCc1ccccc1,-51.0,-9.1,6.3,-1.7
O=C(/C(=C/O)N=Nc1ccccc1)c1ccncc1,88.1*,-10.5,14.2,-5.5
COc1ccccc1NC(=S)NNC(=O)c1nn(C)cc1Cl,-15.8,-13.3,5.6,-0.5
Cc1ccc(NC(=O)c2c([N+](=O)[O-])c(C(C)(C)C)nn2C)c(C)c1,-26.4,5.5,x,x
COc1ccc(CC(=O)NC(=S)Nc2ccc(S(=O)(=O)NC(C)(C)C)cc2)cc1,-33.3,-10.5,38.0*,2.7

# Screening data as filed in PubChem BioAssay.
